Results from paper PMC6044864 (ACS Omega, 2017).

Columns and labels:
[1] = tested on: Candida albicans cells; conditions: cited from earlier work
[2] = tested on: bacteria; conditions: cited from earlier work
[3] = tested on: Trichosporon beigelii cells; conditions: cited from earlier work
[4] = tested on: HeLa cells; conditions: cited from earlier work
[5] = tested on: human erythrocytes; conditions: cited from earlier work
[6] = Photodegradation; assay type: physicochemical; conditions: photostability; 10 μmol·L^–1 in 60% ACN/H2O/0.09% TFA; laser 440 nm; 0 to 50 min
In short: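 Test compound was irradiated in solution at room temperature with a pulsed 10 Hz laser at 440 nm for 50 min. UV/vis absorption spectra were recorded before irradiation and every 5 min. Absorbance maximum at 440 nm was plotted against time, and the change was taken as the difference between initial and final readings.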

TAT peptide (47-58): carboxyl-free analogue of TAT(47-57)-NH2
Growth inhibition of Candida albicans cells [1]: inhibit the growth
Growth inhibition of bacteria [2]: inhibit the growth
Cell penetration and nuclear localisation [3]: penetrate, and localize in the nucleus
Cell penetration and nuclear localisation [4]: penetrate, and localize in the nucleus
Hemolytic effect [5]: without hemolytic effect

5(6)-carboxyfluorescein [FAM]
Difference of absorbance at 440 nm in 50 min of exposure to light [6]: 0.022
